The structures appear in SMILES notation.

Holding throughout (assay type): functional
The test system of assay [1] is Rattus norvegicus. The experiment in a line: Increase of Apolipoprotein A-I level in cholesterol-fed male rats at 88 mg/kg/day relative to control. In a few lines: (§1)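 Drug mixed into diet, fed ad libitum for 8 days to groups of six male Sprague–Dawley rats on a cholesterol diet. Serum Apo A-I measured by SDS–polyacrylamide gel electrophoresis or by rat competition ELISA. Reported as % change versus untreated controls, with significance set at p < 0.05.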

Assay [2] concerns Rattus norvegicus. As to the kind of experiment: Increase of HDL level in cholesterol-fed male rats by ultracentrifugation method at 88 mg/kg/day relative to control. In a few lines: (§2)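 Compound given in the diet, ad libitum, to groups of six male Sprague–Dawley rats on a cholesterol diet for 8 days. Serum lipoproteins were separated by classical ultracentrifugation, and HDL cholesterol was quantitated by an enzymatic colorimetric method. Results are reported as % change relative to untreated controls, with significance at p < 0.05 versus controls.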

Assay [3] concerns Rattus norvegicus. The experiment in a line: Increase of HDL level in cholesterol-fed male rats by FPLC method at 88 mg/kg/day relative to control. Summed up: (§3)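 Groups of six male Sprague–Dawley rats on a cholesterol diet received drug in the diet, ad libitum, for 8 days. Serum lipoproteins separated by FPLC, adapted for robotic automation, and cholesterol quantitated enzymatically by colorimetry. HDL given as % change versus untreated controls, with significance set at p < 0.05.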

The test system of assay [4] is Rattus norvegicus. As to the kind of experiment: Weight gain in cholesterol-fed male rats at 88 mg/kg/day relative to control. In a few lines:
(§4)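 Groups of six male Sprague–Dawley rats on a cholesterol diet received the compound in the diet, ad libitum, over 8 days. Body weight gain is reported as % change relative to untreated controls.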

The species entered for assay [5] is Rattus norvegicus. The experiment in a line: Increase in liver enzyme Alanine aminotransferase.
The species named for assay [6] is Rattus norvegicus. As to the kind of experiment: Increase in liver enzyme Aspartate aminotransferase. Further details: concentration or dose not given beside the values.
Assay [7] deals with Rattus norvegicus. The experiment in a line: Increase of total cholesterol level in cholesterol-fed male rats at 88 mg/kg/day relative to control. Summed up: (§5)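 Dietary (ad libitum) dosing of groups of six male Sprague–Dawley rats on a cholesterol diet for 8 days. Serum total cholesterol was quantitated enzymatically by a colorimetric method and expressed as % change relative to untreated controls, with significance at p < 0.05.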

Assay [8] has as its system Rattus norvegicus. As to the kind of experiment: Triglyceride level in cholesterol-fed male rats at 88 mg/kg/day relative to control. Summed up: (§6)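 Male Sprague–Dawley rats on a cholesterol diet, in groups of six, received the compound in the diet ad libitum for 8 days. Serum triglycerides are expressed as % change relative to untreated controls, with significance at p < 0.05 versus controls.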

Assay [9] concerns Rattus norvegicus. The experiment in a line: Weight gain in cholesterol-fed male rats at 71 mg/kg/day relative to control. In a few lines:
as §4

The test system of assay [10] is Rattus norvegicus. As to the kind of experiment: Increase of HDL level in cholesterol-fed male rats by ultracentrifugation method at 71 mg/kg/day relative to control. In a few lines:
(§7)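 Cholesterol-fed male Sprague–Dawley rats, six per group, given drug in the diet ad libitum for 8 days. Serum lipoproteins separated by classical ultracentrifugation and HDL cholesterol measured by an enzymatic colorimetric method. Expressed as % change versus untreated controls, with significance set at p < 0.05.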

Assay [11] deals with Rattus norvegicus. As to the kind of experiment: Increase of total cholesterol level in cholesterol-fed male rats at 71 mg/kg/day relative to control. In a few lines: as §5
Assay [12] deals with Rattus norvegicus. The experiment in a line: Increase of HDL level in cholesterol-fed male rats by FPLC method at 71 mg/kg/day relative to control. In a few lines: as §3
In assay [13] the test system is Rattus norvegicus. The experiment in a line: Triglyceride level in cholesterol-fed male rats at 71 mg/kg/day relative to control. In a few lines:
as §6

Assay [14] concerns Rattus norvegicus. The experiment in a line: Increase of HDL level in cholesterol-fed male rats by ultracentrifugation method at 70 mg/kg/day relative to control. In a few lines:
as §7

For assay [15], the system named is Rattus norvegicus. As to the kind of experiment: Weight gain in cholesterol-fed male rats at 70 mg/kg/day relative to control. In a few lines: as §4
Assay [16] concerns Rattus norvegicus. The experiment in a line: Increase of total cholesterol level in cholesterol-fed male rats at 70 mg/kg/day relative to control. Summed up: as §5
Assay [17] has as its system Rattus norvegicus. As to the kind of experiment: Increase of HDL level in cholesterol-fed male rats by FPLC method at 70 mg/kg/day relative to control. In a few lines: as §3
The test system of assay [18] is Rattus norvegicus. As to the kind of experiment: Increase of Apolipoprotein A-I level in cholesterol-fed male rats at 70 mg/kg/day relative to control. In a few lines:
as §1

Assay [19] has as its system Rattus norvegicus. As to the kind of experiment: Triglyceride level in cholesterol-fed male rats at 70 mg/kg/day relative to control. Summed up:
as §6

Assay [20] deals with Rattus norvegicus. The experiment in a line: Increase of Apolipoprotein A-I level in cholesterol-fed male rats at 73 mg/kg/day relative to control. Summed up:
as §1

Assay [21] deals with Rattus norvegicus. As to the kind of experiment: Increase of HDL level in cholesterol-fed male rats by ultracentrifugation method at 73 mg/kg/day relative to control. Summed up:
as §2

For assay [22], the system named is Rattus norvegicus. The experiment in a line: Increase of total cholesterol level in cholesterol-fed male rats at 73 mg/kg/day relative to control. Summed up:
as §5

In assay [23] the test system is Rattus norvegicus. The experiment in a line: Increase of HDL level in cholesterol-fed male rats by FPLC method at 73 mg/kg/day relative to control. In a few lines:
as §3

In assay [24] the test system is Rattus norvegicus. As to the kind of experiment: Weight gain in cholesterol-fed male rats at 73 mg/kg/day relative to control. Summed up: as §4
Assay [25] relates to Rattus norvegicus. As to the kind of experiment: Triglyceride level in cholesterol-fed male rats at 73 mg/kg/day relative to control. Summed up: as §6
Assay [26] has as its system Rattus norvegicus. The experiment in a line: Increase of total cholesterol level in cholesterol-fed male rats at 57 mg/kg/day relative to control. Summed up:
as §5

For assay [27], the system named is Rattus norvegicus. As to the kind of experiment: Weight gain in cholesterol-fed male rats at 57 mg/kg/day relative to control. In a few lines: as §4
Assay [28] has as its system Rattus norvegicus. The experiment in a line: Increase of HDL level in cholesterol-fed male rats by ultracentrifugation method at 57 mg/kg/day relative to control. Summed up:
as §7

The test system of assay [29] is Rattus norvegicus. As to the kind of experiment: Increase of HDL level in cholesterol-fed male rats by FPLC method at 57 mg/kg/day relative to control. Summed up: as §3
The subject of assay [30] is Rattus norvegicus. The experiment in a line: Increase of Apolipoprotein A-I level in cholesterol-fed male rats at 57 mg/kg/day relative to control. In a few lines: as §1
For assay [31], the system named is Rattus norvegicus. As to the kind of experiment: Triglyceride level in cholesterol-fed male rats at 57 mg/kg/day relative to control. Summed up:
as §6

For assay [32], the system named is Rattus norvegicus. As to the kind of experiment: Increase of Apolipoprotein A-I level in cholesterol-fed male rats at 82 mg/kg/day relative to control. In a few lines: as §1
Assay [33] deals with Rattus norvegicus. As to the kind of experiment: Weight gain in cholesterol-fed male rats at 82 mg/kg/day relative to control. In a few lines:
as §4

Assay [34] deals with Rattus norvegicus. The experiment in a line: Increase of HDL level in cholesterol-fed male rats by ultracentrifugation method at 82 mg/kg/day relative to control. In a few lines:
as §2

For assay [35], the system named is Rattus norvegicus. As to the kind of experiment: Increase of HDL level in cholesterol-fed male rats by FPLC method at 82 mg/kg/day relative to control. Summed up: as §3
The test system of assay [36] is Rattus norvegicus. The experiment in a line: Increase of total cholesterol level in cholesterol-fed male rats at 82 mg/kg/day relative to control. Summed up:
as §5

For assay [37], the system named is Rattus norvegicus. The experiment in a line: Triglyceride level in cholesterol-fed male rats at 82 mg/kg/day relative to control. In a few lines: as §6
The subject of assay [38] is Rattus norvegicus. The experiment in a line: Increase of HDL level in cholesterol-fed male rats by ultracentrifugation method at 78 mg/kg/day relative to control. In a few lines: as §2
The subject of assay [39] is Rattus norvegicus. The experiment in a line: Weight gain in cholesterol-fed male rats at 78 mg/kg/day relative to control. In a few lines: as §4
In assay [40] the test system is Rattus norvegicus. As to the kind of experiment: Increase of total cholesterol level in cholesterol-fed male rats at 78 mg/kg/day relative to control. In a few lines:
as §5

Assay [41] deals with Rattus norvegicus. The experiment in a line: Increase of HDL level in cholesterol-fed male rats by FPLC method at 78 mg/kg/day relative to control. Summed up:
as §3

Assay [42] deals with Rattus norvegicus. As to the kind of experiment: Increase of Apolipoprotein A-I level in cholesterol-fed male rats at 78 mg/kg/day relative to control. Summed up:
as §1

For assay [43], the system named is Rattus norvegicus. The experiment in a line: Triglyceride level in cholesterol-fed male rats at 78 mg/kg/day relative to control. Summed up:
as §6

Assay [44] is filed under the species Rattus norvegicus. The experiment in a line: Increase in liver enzyme Alkaline phosphatase. Details: concentration or dose not given beside the values.
Assay [45] has as its system Rattus norvegicus. The experiment in a line: Increase of Apolipoprotein A-I level in cholesterol-fed male rats at 81 mg/kg/day relative to control. In a few lines: as §1
The test system of assay [46] is Rattus norvegicus. The experiment in a line: Weight gain in cholesterol-fed male rats at 81 mg/kg/day relative to control. In a few lines:
as §4

For assay [47], the system named is Rattus norvegicus. As to the kind of experiment: Increase of HDL level in cholesterol-fed male rats by ultracentrifugation method at 81 mg/kg/day relative to control. Summed up:
as §2

For assay [48], the system named is Rattus norvegicus. The experiment in a line: Increase of HDL level in cholesterol-fed male rats by FPLC method at 81 mg/kg/day relative to control. In a few lines: as §3
Assay [49] relates to Rattus norvegicus. As to the kind of experiment: Increase of total cholesterol level in cholesterol-fed male rats at 81 mg/kg/day relative to control. Summed up: as §5
The test system of assay [50] is Rattus norvegicus. The experiment in a line: Triglyceride level in cholesterol-fed male rats at 81 mg/kg/day relative to control. In a few lines:
as §6

On to `Cc1ccc(Cl)cc1/N=C(\S)NCC(C)(C)C`, for which the Activity in assay [1] was determined as 89%; in assay [2], 122%; in assay [3] it was 196%; in assay [4], 7%; in [5] it was 111%; in [6], 49%. For the same compound, the values for the Activity in assay [7] and in assay [8] were 3% and -66%, respectively.
Consider `CCC/N=C(\S)Nc1cc(C)ccc1OC`, for which the Activity in [9] is -16%; in assay [10], 84%; in assay [11], 71%; in [12] it was 63%; in [13], -38%.
On to `CCC/N=C(\S)Nc1cc(Cl)ccc1CC`, for which the Activity in assay [14] is recorded as 101%; in [15], -33%; in assay [16], 28%; in assay [17] it was 369%; in assay [18], 43%; in assay [19], -61%.
For the compound `CC/N=C(\S)Nc1cc(Cl)ccc1C`, the Activity in assay [20] is 27%; in [21] it was 110%; in assay [22], 32%; in assay [23], 215%; in [24], -107%; in [5], 81%. For the same compound, the Activity in assay [6] is on record as 162%; in assay [25] it was -64%.
On to `CCC/N=C(\S)Nc1cc(F)ccc1C`, for which the Activity was 54% in assay [26]; -77% in assay [27]; 152% in assay [28]; 312% in [29]; 18% in assay [30]; -58% in [31].
For the compound `Cc1ccc(Cl)cc1N/C(S)=N/C(C)C(C)(C)C` (configuration not stated), the Activity is recorded as 34% in assay [32]; -24% in assay [33]; 93% in assay [34]; 109% in assay [35]; 15% in assay [36]; -35% in [37].
In the case of `CCC/N=C(\S)Nc1cc(Cl)ccc1OC`, the Activity in assay [38] is 99%; in assay [39], -6%; in assay [40], 49%; in [41], 97%; in [42], 58%; in assay [43], -43%. Moreover, the Activity in assay [44] is 44%.
`CCC(C)(C)/N=C(\S)Nc1cc(Cl)ccc1C`: the Activity was 64% in assay [45]; 15% in assay [46]; 55% in assay [47]; 39% in assay [48]; -10% in assay [49]; -14% in assay [50].

(Values after ChEMBL document CHEMBL1148541, “Biological evaluation of 1-alkyl-3-phenylthioureas as orally active HDL-elevating agents” (Bioorg Med Chem Lett, 2006).)
